Source: ChEMBL document CHEMBL2157861, “Discovery of 4-morpholino-pyrimidin-6-one and 4-morpholino-pyrimidin-2-one-containing Phosphoinositide 3-kinase (PI3K) p110β isoform inhibitors through structure-based fragment optimisation” (Bioorg Med Chem Lett, 2012)
Values after ≈ are worked out from the molar mass of the structure shown.

Key:
[1] = target: Phosphatidylinositol 4,5-bisphosphate 3-kinase catalytic subunit beta isoform (Homo sapiens, UniProt P42338); experiment: Inhibition of human recombinant His6-tagged PI3K p110beta expressed in baculovirus using DiC8-PI(4,5)P2 as substrate after 20 mins by AlphaScreen assay
Summary of the method: (§1)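 Values are the mean of at least two experiments. Experimental error was within 20% of the value.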

[2] = target: Phosphatidylinositol 4,5-bisphosphate 3-kinase catalytic subunit alpha isoform (Homo sapiens, UniProt P42336); experiment: Inhibition of human recombinant His6-tagged PI3K p110alpha expressed in baculovirus using DiC8-PI(4,5)P2 as substrate after 20 mins by AlphaScreen assay; summary of the method: as §1
[3] = Lipophilicity, log D of the compound by HPLC analysis at pH 7.4; type: physicochemical; conditions: buffer
Summary of the method: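 LogD was determined experimentally at pH 7.4 by an HPLC method.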

[4] = Solubility of the compound in DMSO/HBSS at pH 7.4; type: physicochemical
Summary of the method: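 Solubility was measured from DMSO into HBSS at pH 7.4.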

[5] = Half life in human liver microsomes after 30 mins; type: ADME, Microsome
Summary of the method: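 Half-life was measured after a 30 min incubation with human liver microsomes at 0.5 mg/mL.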

Liver microsomes = experiment: Drug metabolism in human liver microsomes assessed as reactive glutathione adduct formation ratio after 30 mins relative to clozapine; type: ADME, Microsome; conditions: 0.5 h
Summary of the method: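 Human liver microsomes at 1 mg/mL were incubated for 30 min in the presence of glutathione. The read-out was the ratio of reactive metabolite formation.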

[6] = target: T1, Phosphatidylinositol 4,5-bisphosphate 3-kinase catalytic subunit delta isoform (Homo sapiens, UniProt O00329); experiment: Inhibition of PI3K p110delta
T1 sequence (O00329 whole entry): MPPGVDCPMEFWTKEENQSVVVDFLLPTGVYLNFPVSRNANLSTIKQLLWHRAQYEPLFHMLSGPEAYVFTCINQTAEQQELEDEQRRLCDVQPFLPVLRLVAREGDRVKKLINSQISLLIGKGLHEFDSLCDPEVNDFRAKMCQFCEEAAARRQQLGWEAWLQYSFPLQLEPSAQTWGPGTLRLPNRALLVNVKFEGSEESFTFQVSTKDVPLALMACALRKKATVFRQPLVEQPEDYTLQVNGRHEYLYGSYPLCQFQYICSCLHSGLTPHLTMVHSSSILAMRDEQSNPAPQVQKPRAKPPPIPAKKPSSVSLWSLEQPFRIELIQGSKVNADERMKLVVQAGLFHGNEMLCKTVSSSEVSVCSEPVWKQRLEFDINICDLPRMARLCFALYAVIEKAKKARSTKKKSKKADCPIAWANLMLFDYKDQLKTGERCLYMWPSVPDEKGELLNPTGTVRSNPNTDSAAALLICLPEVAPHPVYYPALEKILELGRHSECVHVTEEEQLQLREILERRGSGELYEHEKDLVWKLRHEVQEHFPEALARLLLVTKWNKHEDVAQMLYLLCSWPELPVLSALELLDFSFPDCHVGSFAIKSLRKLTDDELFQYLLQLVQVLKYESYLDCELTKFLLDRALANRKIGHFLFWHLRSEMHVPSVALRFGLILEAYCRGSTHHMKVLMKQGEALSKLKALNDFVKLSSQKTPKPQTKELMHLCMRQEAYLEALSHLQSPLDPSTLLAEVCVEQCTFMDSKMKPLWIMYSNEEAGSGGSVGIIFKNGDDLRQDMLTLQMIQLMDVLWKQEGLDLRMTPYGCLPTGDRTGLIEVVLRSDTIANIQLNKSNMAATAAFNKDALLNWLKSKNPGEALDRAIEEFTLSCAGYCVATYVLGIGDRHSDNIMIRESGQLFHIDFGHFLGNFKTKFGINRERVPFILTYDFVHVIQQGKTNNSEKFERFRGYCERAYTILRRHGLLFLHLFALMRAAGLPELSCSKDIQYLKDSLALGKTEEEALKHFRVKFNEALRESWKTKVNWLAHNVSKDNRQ

[7] = target: Phosphatidylinositol 4,5-bisphosphate 3-kinase catalytic subunit gamma isoform (Homo sapiens, UniProt P48736); experiment: Inhibition of PI3K p110gamma
Phosphatidylinositol 4,5-bisphosphate 3-kinase catalytic subunit gamma isoform, sequence (P48736 whole entry, canonical isoform): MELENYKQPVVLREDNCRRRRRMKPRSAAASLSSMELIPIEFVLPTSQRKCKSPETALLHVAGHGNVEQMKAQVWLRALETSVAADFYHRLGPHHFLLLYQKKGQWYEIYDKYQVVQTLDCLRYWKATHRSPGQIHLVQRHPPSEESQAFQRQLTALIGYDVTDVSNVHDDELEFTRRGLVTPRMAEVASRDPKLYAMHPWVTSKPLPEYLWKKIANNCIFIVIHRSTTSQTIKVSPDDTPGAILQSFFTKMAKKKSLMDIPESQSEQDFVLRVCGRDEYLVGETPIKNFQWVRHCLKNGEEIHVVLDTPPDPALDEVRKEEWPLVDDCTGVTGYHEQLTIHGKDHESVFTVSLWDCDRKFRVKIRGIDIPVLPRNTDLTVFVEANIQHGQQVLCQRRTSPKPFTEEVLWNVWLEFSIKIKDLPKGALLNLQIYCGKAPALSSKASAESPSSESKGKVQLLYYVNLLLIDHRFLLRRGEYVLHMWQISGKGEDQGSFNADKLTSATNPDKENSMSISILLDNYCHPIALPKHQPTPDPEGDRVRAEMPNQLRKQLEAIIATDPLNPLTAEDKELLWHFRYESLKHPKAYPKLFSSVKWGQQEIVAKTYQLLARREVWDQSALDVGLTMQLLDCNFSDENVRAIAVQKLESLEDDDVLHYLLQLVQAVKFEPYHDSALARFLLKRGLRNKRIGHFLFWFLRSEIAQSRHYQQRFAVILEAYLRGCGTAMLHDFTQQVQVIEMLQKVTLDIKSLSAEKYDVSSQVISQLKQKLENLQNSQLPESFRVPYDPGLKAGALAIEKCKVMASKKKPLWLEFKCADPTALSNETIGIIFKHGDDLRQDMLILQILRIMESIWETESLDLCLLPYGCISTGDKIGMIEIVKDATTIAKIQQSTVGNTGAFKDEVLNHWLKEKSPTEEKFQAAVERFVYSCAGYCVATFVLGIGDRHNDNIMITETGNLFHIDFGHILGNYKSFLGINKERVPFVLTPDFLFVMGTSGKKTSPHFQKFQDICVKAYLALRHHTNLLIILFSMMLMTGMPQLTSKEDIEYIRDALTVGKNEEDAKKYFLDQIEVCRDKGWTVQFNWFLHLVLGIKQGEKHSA

Phosphatidylinositol 4,5-bisphosphate 3-kinase catalytic subunit alpha isoform, sequence (P42336 whole entry, canonical isoform): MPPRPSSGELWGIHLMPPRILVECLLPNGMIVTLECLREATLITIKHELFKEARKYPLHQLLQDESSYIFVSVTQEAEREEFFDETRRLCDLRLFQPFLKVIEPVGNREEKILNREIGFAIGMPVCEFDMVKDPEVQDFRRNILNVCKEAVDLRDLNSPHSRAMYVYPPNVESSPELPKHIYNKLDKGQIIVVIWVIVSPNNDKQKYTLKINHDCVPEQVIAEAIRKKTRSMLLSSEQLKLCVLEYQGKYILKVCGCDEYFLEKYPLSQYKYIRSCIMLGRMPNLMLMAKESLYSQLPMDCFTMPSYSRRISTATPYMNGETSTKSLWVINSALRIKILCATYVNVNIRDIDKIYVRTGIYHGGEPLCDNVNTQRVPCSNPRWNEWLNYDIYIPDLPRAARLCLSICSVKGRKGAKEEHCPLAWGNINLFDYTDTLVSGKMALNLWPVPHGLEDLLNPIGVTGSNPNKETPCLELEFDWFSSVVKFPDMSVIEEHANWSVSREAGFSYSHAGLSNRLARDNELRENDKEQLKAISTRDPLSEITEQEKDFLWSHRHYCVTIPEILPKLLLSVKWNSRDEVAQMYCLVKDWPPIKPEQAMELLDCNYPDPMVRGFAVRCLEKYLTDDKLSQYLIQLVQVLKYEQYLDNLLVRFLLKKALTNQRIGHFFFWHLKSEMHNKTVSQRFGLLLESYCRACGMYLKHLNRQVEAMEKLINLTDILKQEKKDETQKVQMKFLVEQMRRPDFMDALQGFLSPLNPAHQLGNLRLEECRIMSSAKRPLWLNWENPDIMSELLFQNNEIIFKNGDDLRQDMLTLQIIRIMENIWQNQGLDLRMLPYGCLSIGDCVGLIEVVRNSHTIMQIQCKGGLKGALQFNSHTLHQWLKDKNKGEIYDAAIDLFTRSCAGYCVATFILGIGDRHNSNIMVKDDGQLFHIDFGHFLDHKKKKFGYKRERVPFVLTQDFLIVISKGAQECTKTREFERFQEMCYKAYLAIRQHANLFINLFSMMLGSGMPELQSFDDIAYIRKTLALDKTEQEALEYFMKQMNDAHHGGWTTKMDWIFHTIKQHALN
Phosphatidylinositol 4,5-bisphosphate 3-kinase catalytic subunit beta isoform, sequence (P42338 whole entry, canonical isoform): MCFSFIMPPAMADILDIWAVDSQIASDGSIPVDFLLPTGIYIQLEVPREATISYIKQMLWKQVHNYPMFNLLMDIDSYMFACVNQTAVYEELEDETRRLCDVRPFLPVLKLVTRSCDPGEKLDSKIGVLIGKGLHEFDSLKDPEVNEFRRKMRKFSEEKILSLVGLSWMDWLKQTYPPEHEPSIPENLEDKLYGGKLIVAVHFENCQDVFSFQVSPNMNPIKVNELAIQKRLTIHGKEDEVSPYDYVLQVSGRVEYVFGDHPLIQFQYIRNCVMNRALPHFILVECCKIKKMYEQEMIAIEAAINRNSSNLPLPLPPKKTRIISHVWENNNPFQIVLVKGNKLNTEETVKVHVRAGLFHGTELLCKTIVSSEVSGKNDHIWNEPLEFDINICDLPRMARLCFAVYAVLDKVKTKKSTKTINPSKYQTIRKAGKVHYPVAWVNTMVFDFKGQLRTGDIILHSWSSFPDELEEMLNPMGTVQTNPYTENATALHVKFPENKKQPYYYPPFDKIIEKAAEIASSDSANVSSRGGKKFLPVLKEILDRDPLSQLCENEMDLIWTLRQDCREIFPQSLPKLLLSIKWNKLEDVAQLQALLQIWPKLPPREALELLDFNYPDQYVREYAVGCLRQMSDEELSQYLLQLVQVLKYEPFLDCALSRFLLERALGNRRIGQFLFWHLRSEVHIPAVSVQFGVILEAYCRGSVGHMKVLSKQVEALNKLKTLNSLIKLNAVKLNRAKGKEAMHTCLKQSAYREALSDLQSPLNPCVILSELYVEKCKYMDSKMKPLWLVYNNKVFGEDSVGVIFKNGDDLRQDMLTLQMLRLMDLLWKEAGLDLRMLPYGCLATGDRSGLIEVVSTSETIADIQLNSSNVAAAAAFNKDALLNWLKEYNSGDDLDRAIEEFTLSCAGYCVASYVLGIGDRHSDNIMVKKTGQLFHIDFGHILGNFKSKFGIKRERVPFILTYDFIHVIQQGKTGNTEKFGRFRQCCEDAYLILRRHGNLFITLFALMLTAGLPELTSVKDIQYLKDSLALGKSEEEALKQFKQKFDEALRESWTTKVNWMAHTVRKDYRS

Compound | IC50 [1] [µM] | IC50 [2] [µM] | further results
Cc1cc(N2CCOCC2)nc(NCc2ccccc2)n1 | 130 | – | –
Cc1cc(C(C)Nc2ccccc2)c2nc(N3CCOCC3)cc(=O)n2c1 (stereo not given) | – | 5.7 | logD [3]: 3.6
O=c1cc(N2CCOCC2)nc(NCc2ccccc2)[nH]1 | 1.9 | 12.2 | logD [3]: 1.2
O=c1nc(N2CCOCC2)cc(NCc2ccccc2)[nH]1 | 29 | > 83.3 | logD [3]: 0.5
O=c1cc(NCc2ccccc2)nc(N2CCOCC2)[nH]1 | 63 | 283 | logD [3]: 1.1
O=c1cc(NCc2ccccc2)[nH]c(N2CCOCC2)c1 | 34 | 142 | logD [3]: 1.8
NC(=O)c1cc(N2CCOCC2)nc(NCc2ccccc2)n1 | 2.5 | – | –
CNC(=O)c1cc(N2CCOCC2)nc(NCc2ccccc2)n1 | 23 | – | –
CN(C)C(=O)c1cc(N2CCOCC2)nc(NCc2ccccc2)n1 | 25 | – | –
Nc1nc(NCc2ccccc2)cc(N2CCOCC2)n1 | 110 | > 83.3 | –
N#Cc1nc(NCc2ccccc2)cc(N2CCOCC2)n1 | 1.6 | 41.4 | –
NCc1nc(NCc2ccccc2)cc(N2CCOCC2)n1 | 87 | > 83.3 | –
c1ccc(CNc2cc(N3CCOCC3)ncn2)cc1 | 36 | > 83.3 | –
COC(=O)c1cc(NCc2ccccc2)nc(N2CCOCC2)c1 | 32 | 240 | –
OCc1cc(NCc2ccccc2)nc(N2CCOCC2)c1 | 43 | 119 | –
O=c1cc(N2CCOCC2)nc(NCc2cccc3ccccc23)[nH]1 | 0.093 | 4.3 | logD [3]: 2.4; solubility [4]: 4.5 µM (≈ 1.51 µg/mL); half-life [5]: 41 min; Ratio (Liver microsomes): 0.21; IC50 [6]: 0.14 µM; IC50 [7]: 18.5 µM
O=c1cc(N2CCOCC2)nc(NCc2cccc(Cl)c2Cl)[nH]1 | 0.084 | 3 | –
O=c1cc(N2CCOCC2)nc(NCc2cccc(Cl)c2)[nH]1 | 0.47 | 7.9 | –
O=c1cc(N2CCOCC2)nc(NCc2ccccc2Cl)[nH]1 | 0.57 | 4.88 | –
O=c1cc(N2CCOCC2)nc(NCc2cc(Cl)ccc2Cl)[nH]1 | 1.4 | 4.52 | –
O=c1cc(N2CCOCC2)nc(NCc2c(Cl)cccc2Cl)[nH]1 | 1.5 | 3.38 | –
O=c1nc(N2CCOCC2)cc(NCc2cccc3ccccc23)[nH]1 | 2.6 | > 83.3 | logD [3]: 1.5; solubility [4]: > 100 µM; half-life [5]: > 115 min; Ratio (Liver microsomes): 0
O=c1nc(N2CCOCC2)cc(NCc2cccc(Cl)c2Cl)[nH]1 | 1.5 | 100 | –
C[C@H](Nc1cc(N2CCOCC2)nc(=O)[nH]1)c1cccc2ccccc12 | 10 | 52.8 | –
C[C@@H](Nc1cc(N2CCOCC2)nc(=O)[nH]1)c1cccc2ccccc12 | 36 | 146 | –
